# Laboratory results: ChEMBL document CHEMBL5042480, “3CL Protease Inhibitors with an Electrophilic Arylketone Moiety as Anti-SARS-CoV-2 Agents” (J Med Chem, 2022)
# The source made the active and inactive calls. No cut-off for these calls is given here.
# Legend:
# [1] = Inhibition of recombinant C-terminal His-tagged SARS coronavirus 1 3CL protease using Boc-Abu-Tle-Leu-Gln-AMC as substrate incubated for 5 mins by Cheng-Prusoff equation analysis; design: species or system Severe acute respiratory syndrome-related coronavirus
# SARS-CoV-2 = test: Antiviral activity against SARS coronavirus 2 infected in African green monkey Vero cells assessed as blockade of viral proliferation at 25 uM incubated for 48 hrs by cytopathic effect assay; assay type: functional, organism-based; conditions: Severe acute respiratory syndrome coronavirus 2
# [2] = Competitive inhibition of recombinant C-terminal His-tagged SARS coronavirus 2 3CL protease using Boc-Abu-Tle-Leu-Gln-AMC as substrate incubated for 5 mins by plate reader analysis; design: species or system Severe acute respiratory syndrome coronavirus 2
# Method in brief: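 Competitive-inhibition kinetics: fluorogenic substrate at 15, 30, 45, 60 and 75 μM was combined with inhibitor at 0, 10, 20, 30, 40 and 50 nM, and product formation was monitored for 10 min. Data were analysed by Lineweaver–Burk plot and global fit to a competitive model. Three independent experiments were run.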
# [3] = Inhibition of recombinant C-terminal His-tagged SARS coronavirus 2 3CL protease using Boc-Abu-Tle-Leu-Gln-AMC as substrate incubated for 5 mins by Cheng-Prusoff equation analysis; design: species or system Severe acute respiratory syndrome coronavirus 2
# Method in brief: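 His-tagged 3CLpro (8 ng/μL final) was assayed in 50 mM MOPS pH 7.2 with 10 mM NaCl, 1 mM EDTA and 0.01% Triton X-100. Substrate was 50 μM final (about Km) and DMSO 4% final. Inhibitor and substrate were preincubated 5 min at 37 °C, then enzyme was added and fluorescence (ex 360/em 460 nm) read for 10 min. At least 11 concentrations were tested; IC50 came from nonlinear regression and Ki from Cheng–Prusoff. n = 3.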
SMILES,Ki [1],Activity (SARS-CoV-2),Ki [2],Ki [3]
CC(C)C[C@H](NC(=O)[C@@H](NC(=O)OCc1ccccc1)C(C)C)C(=O)N[C@@H](C[C@@H]1CCNC1=O)C(=O)c1nc2ccccc2s1,4.1 nM,Active,19.8 nM,14.5 nM
CC(C)C[C@H](NC(=O)c1nc2ccccc2[nH]1)C(=O)N[C@@H](C[C@@H]1CCNC1=O)C(=O)c1nc2ccccc2s1,–,Active,–,32.1 nM
